Experimental data: paper PMC8813707 (Clinical Pharmacokinetics, 2021)
Like-named read-outs stand apart in the source and are kept apart here.

How the values were obtained:
[1] = endogenous CNP in humans; cited from earlier work
[2] = Vosoritide plasma pharmacokinetics, phase II study; type: in vivo, human
Outline: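 Phase II, daily s.c. doses 2.5–30 µg/kg. Plasma measured by validated ELISA: murine monoclonal anti-drug IgG capture, rabbit polyclonal anti-CNP IgG detection. Full sampling on days 1, 10, 29, 85 and 183, predose and 5–180 min postdose. Non-compartmental analysis used linear-up/log-down trapezoids. Below-LLOQ values before Tmax set to zero; those after Tmax censored.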

[3] = Vosoritide plasma pharmacokinetics, phase III study; type: in vivo, human
Outline: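 Phase III, 15 µg/kg s.c. once daily. Full plasma sampling at day 1, week 26 and week 52: predose and 5, 15, 30, 45, 60, 90 and 120 min. Sparse sampling at weeks 13 and 39. Parameters from non-compartmental analysis with linear-up/log-down trapezoids. Effects of sex, body weight, age, race and anti-drug antibodies on exposure were evaluated.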

[4] = test system: patients with achondroplasia; experiment: Change from baseline in annualized growth velocity; type: in vivo, human
Outline: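 Phase II: once-daily subcutaneous dosing at 2.5–30 µg/kg. Change in AGV from baseline to day 183 fitted by sigmoid Emax (E0, Emax, EC50, Hill h) against individual mean Cmax or AUC0-t, each averaged per patient over all PK visit days. Phase III (15 µg/kg) exposure–AGV also analysed. Estimates given with 95% CIs.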

[5] = test system: collagen type X marker (CXM); experiment: Serum collagen type X marker; type: in vivo, human
Outline: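 Serum CXM measured by electrochemiluminescence sandwich assay. Streptavidin plates were blocked, then coated with biotinylated anti-collagen X NC1 SOMAmer capture. Standard was recombinant human collagen X NC1; sera diluted 1:100. Detection used ruthenium-labelled mouse mAb. Values read from a 4PL curve (1/Y² weighting); LOD 914 pg/mL neat serum. Individual mean CXM (day 10–183, phase II) fitted by sigmoid Emax versus individual mean Cmax or AUC0-t.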

[6] = molecular target: urine cGMP (activity through the target receptor NPR-B); experiment: Urine cGMP normalized to creatinine; type: in vivo, human
Outline: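 Urine collected predose and 1, 2 and 4 h postdose. Phase II: initial 6 months plus months 12, 18 and 24. Phase III: days 1–3 and weeks 6, 26 and 52. cGMP measured (LLOQ 138 pmol/mL neat urine) and normalised to creatinine. Maximum postdose increase is taken over the same-visit predose value; negative if predose is maximal. Fitted against visit-matched Cmax/AUC (non-estimable set to zero): sigmoid Emax (phase II) or Emax with h=1 (phase III).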

[7] = test system: total anti-vosoritide antibody (TAb); experiment: Total anti-vosoritide antibodies; type: in vivo, human; settings: phase III; p > 0.8 for difference in estimated mean Cmax and AUC0-∞ by TAb status, t-test
NPR-B = experiment: Vosoritide-neutralizing antibodies; type: cell-based, human; settings: phase III, all time points tested
Outline: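 Run only on confirmed TAb-positive sera. Frozen NIH/3T3 cells cultured overnight (DMEM high glucose + 10% FBS, 37°C, 5% CO2). Cells stimulated with 5 ng/mL drug in diluted serum; cellular cGMP read by ELISA, where signal is inverse to cGMP. Screening cut point: upper 95th percentile of pretreatment sera. Positives confirmed by immunodepletion on drug-conjugated magnetic beads. LOD 227 ng/mL.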

[8] = test system: patients with achondroplasia; type: in vivo, human; settings: phase II, initial 6 months, visit-matched; the single patient with high exposure
[9] = test system: patients with achondroplasia; settings: phase II, children with achondroplasia, daily dose of 15 µg/kg, up to 42 months; cited from earlier work
[10] = phase II, the single patient with high individual mean exposure

## C-type natriuretic peptide [CNP]
[1]
  half-life: 2.6 min

## CC[C@H](C)[C@@H]1NC(=O)[C@H](CCCNC(=N)N)NC(=O)[C@H](CC(=O)O)NC(=O)[C@H](CC(C)C)NC(=O)[C@H](CCCCN)NC(=O)[C@H](CC(C)C)NC(=O)CNC(=O)[C@H](Cc2ccccc2)NC(=O)[C@@H](NC(=O)CNC(=O)[C@H](CCCCN)NC(=O)[C@H](CO)NC(=O)[C@H](CC(C)C)NC(=O)CNC(=O)[C@H](CCCCN)NC(=O)[C@H](CCCCN)NC(=O)[C@H](CC(N)=O)NC(=O)[C@H](C)NC(=O)CNC(=O)[C@H](CCCCN)NC(=O)[C@H](Cc2ccc(O)cc2)NC(=O)[C@H](CCCCN)NC(=O)[C@H](CCCNC(=N)N)NC(=O)[C@H](C)NC(=O)[C@H](CC(N)=O)NC(=O)[C@@H]2CCCN2C(=O)[C@H](Cc2c[nH]cn2)NC(=O)[C@H](CCC(=O)O)NC(=O)[C@H](CCC(N)=O)NC(=O)CNC(=O)[C@@H]2CCCN2)CSSC[C@@H](C(=O)O)NC(=O)CNC(=O)[C@H](CC(C)C)NC(=O)CNC(=O)[C@H](CO)NC(=O)[C@H](CCSC)NC(=O)[C@H](CO)NC(=O)CNC1=O [vosoritide]
[2]; doses from 2.5 to 30 μg/kg
  increase in vosoritide exposure with dose: greater than proportional
[2]; human, plasma, sc, 2.5 ug/kg
  Cmax: 0.549 ng/mL
  Tmax: 5 min
[2]; human, plasma, sc, 7.5 ug/kg
  Cmax: 1.36 ng/mL
  Tmax: 13.7 min
[2]; human, plasma, sc, 15 ug/kg
  CL/F: 83.7 mL/min/kg
  Cmax: 4.75 ng/mL
  Tmax: 15.8 min
  Vd/F: 2.56 L/kg
  half-life: 24.4 min
[2]; human, plasma, sc, 30 ug/kg
  Cmax: 16.8 ng/mL
[2]; phase II, single patient with high exposure, left out of the figure
  Cmax at one visit of one patient: 839 ng/mL
[3]
  impact of sex on plasma Cmax or AUC0-60min: no apparent impact
[3]; 15 µg/kg s.c. once daily, 52 weeks
  accumulation with once-daily dosing: No evidence of accumulation
[3]; 15 µg/kg s.c. once daily, Week 52, plasma ECLA, NCA, mean
  Vz/F: 2.91 L/kg
[3]; linear regression, p < 0.001
  relationship of plasma AUC0-60min with body weight and age: positively correlated
[4]; phase II, 24 months of daily dosing, 15 and 30 µg/kg, linear regression, p = 0.34 for Cmax, p = 0.50 for AUC0-60min
  correlation between plasma exposure and change in AGV: no significant correlation
[4]; [10]
  change in annualized growth velocity from baseline to day 183 of one patient: 3.56 cm/year
[4]; phase III, 15 µg/kg, baseline to week 52, linear regression, p = 0.52 for Cmax, p = 0.54 for AUC0-60min
  relationship between exposure and changes in AGV: lack of relationship
[4]; sigmoid Emax model vs individual mean AUC0-t, baseline to day 183, phase II, MPE
  EC50 (AUC0-t producing half maximal effect), change in AGV: 20,500 pg-min/mL
[5]; phase II, 24 months of daily dosing, 15 and 30 µg/kg, linear regression, p = 0.98 for Cmax, p = 0.99 for AUC0-60min
  correlation between plasma exposure and mean CXM concentration: no significant correlation
[5]; [10]
  mean CXM from day 10 to day 183 of one patient: 12,200 pg/mL
[5]; phase III, 15 µg/kg, week 13 to week 52, linear regression, p = 0.74 for Cmax, p = 0.58 for AUC0-60min
  relationship between exposure and mean CXM concentrations: lack of relationship
[5]; sigmoid Emax model vs individual mean AUC0-t, day 10 to day 183, phase II, MPE
  EC50 (AUC0-t producing half maximal effect on CXM): 51700 pg·min/mL
[6]; Emax model (h = 1) vs visit-matched AUC0-60min, phase III, 15 µg/kg, MPE
  EC50 (AUC0-60min producing half maximal effect on cGMP/Cr): 479000 pg·min/mL
[6]; Emax model (h = 1) vs visit-matched Cmax, phase III, 15 µg/kg, MPE (95% CI)
  Emax, maximum postdose increase in urine cGMP/Cr: 18,160 (13,800–22,600) pmol/mg Cr
[6]; phase II, initial 6 months, visit-matched, the single patient with high exposure
  maximum change from pre-dose cGMP/Cr of one patient: 8190 pmol/mg Cr
[6]; sigmoid Emax model vs visit-matched AUC0-t, initial 6 months of phase II, MPE
  EC50 (AUC0-t producing half maximal effect on cGMP/Cr): 222000 pg·min/mL
[7]
  impact of serum TAb on plasma exposure of vosoritide (Cmax and AUC0-∞): no apparent impact
NPR-B
  NAb status of TAb-positive patients: negative
[8]
  maximum decrease in DBP of one patient: −2 mmHg
  maximum decrease in SBP of one patient: −7 mmHg
  maximum increase in HR of one patient: 39 bpm
[9]
  sustained mean increase in annualized growth velocity (AGV) above baseline: 1.55 cm/year
